Assay results: ChEMBL document CHEMBL1145427, “Quick assembly of 1,4-diphenyltriazoles as probes targeting beta-amyloid aggregates in Alzheimer's disease” (J Med Chem, 2007)

Experiments:
[1] = Displacement of [125I]IMPY from beta amyloid protein plaques in Alzheimer's disease patient brain; design: species or system Homo sapiens
Method in brief: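 Competition binding to pooled gray-matter homogenates from four AD brains (approximately 100 mg wet tissue/mL in PBS pH 7.4; 20–50 μg per tube). [125I]2 at 0.04–0.06 nM; inhibitors 10^-5–10^-10 M in PBS with 0.1% BSA; final volume 1 mL. Nonspecific binding with 600 nM 2. Incubated 37 °C, 2 h; GF/B filtration, gamma counting. Ki from nonlinear regression.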

Spleen [2] = experiment: Biodistribution in ICR mouse spleen at 5 to 10 uCi, iv after 30 mins; type: ADME, organism-based; settings: in vivo, 0.5 h
Method in brief: (§1)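 Male ICR mice (22–25 g) under isoflurane anesthesia; [125I] or [18F] tracer (5–10 μCi) in 0.15 mL of 0.1% bovine serum albumin solution injected into the tail vein. Groups of n = 3 per time point, killed by cervical dislocation. Organs removed, weighed and gamma-counted against diluted aliquots of injected dose, giving % dose/organ and % ID/g. Total blood activity assumed as 7% of body weight.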

Brain [3] = experiment: Biodistribution in ICR mouse brain at 5 to 10 uCi, iv after 30 mins; type: ADME, organism-based; settings: in vivo, 0.5 h; method in brief: as §1
Spleen [4] = experiment: Biodistribution in ICR mouse spleen at 5 to 10 uCi, iv after 2 mins; type: ADME, organism-based; settings: in vivo; method in brief: as §1
Zone of skin [5] = experiment: Biodistribution in ICR mouse skin at 5 to 10 uCi, iv after 2 hrs; type: ADME, organism-based; settings: in vivo; method in brief: as §1
Liver [6] = experiment: Biodistribution in ICR mouse liver at 5 to 10 uCi, iv after 30 mins; type: ADME, organism-based; settings: in vivo, 0.5 h; method in brief: as §1
Kidney [7] = experiment: Biodistribution in ICR mouse kidney at 5 to 10 uCi, iv after 1 hr; type: ADME, organism-based; settings: in vivo; method in brief: as §1
Muscle tissue [8] = experiment: Biodistribution in ICR mouse muscle at 5 to 10 uCi, iv after 2 mins; type: ADME, organism-based; settings: in vivo; method in brief: as §1
Blood [9] = experiment: Biodistribution in ICR mouse blood at 5 to 10 uCi, iv after 30 mins; type: ADME, organism-based; settings: in vivo, 0.5 h; method in brief: as §1
Zone of skin [10] = experiment: Biodistribution in ICR mouse skin at 5 to 10 uCi, iv after 30 mins; type: ADME, organism-based; settings: in vivo, 0.5 h; method in brief: as §1
Lung [11] = experiment: Biodistribution in ICR mouse lung at 5 to 10 uCi, iv after 2 hrs; type: ADME, organism-based; settings: in vivo; method in brief: as §1
Blood [12] = experiment: Biodistribution in ICR mouse blood at 5 to 10 uCi, iv after 2 hrs; type: ADME, organism-based; settings: in vivo; method in brief: as §1
Thyroid gland [13] = experiment: Biodistribution in ICR mouse thyroid at 5 to 10 uCi, iv after 30 mins; type: ADME, organism-based; settings: in vivo, 0.5 h; method in brief: as §1
Zone of skin [14] = experiment: Biodistribution in ICR mouse skin at 5 to 10 uCi, iv after 2 mins; type: ADME, organism-based; settings: in vivo; method in brief: as §1
Brain [15] = experiment: Biodistribution in ICR mouse brain at 5 to 10 uCi, iv after 2 mins; type: ADME, organism-based; settings: in vivo; method in brief: as §1
Kidney [16] = experiment: Biodistribution in ICR mouse kidney at 5 to 10 uCi, iv after 2 mins; type: ADME, organism-based; settings: in vivo; method in brief: as §1
Lung [17] = experiment: Biodistribution in ICR mouse lung at 5 to 10 uCi, iv after 1 hr; type: ADME, organism-based; settings: in vivo; method in brief: as §1
Heart [18] = experiment: Biodistribution in ICR mouse heart at 5 to 10 uCi, iv after 2 mins; type: ADME, organism-based; settings: in vivo; method in brief: as §1
Spleen [19] = experiment: Biodistribution in ICR mouse spleen at 5 to 10 uCi, iv after 2 hrs; type: ADME, organism-based; settings: in vivo; method in brief: as §1
Blood [20] = experiment: Biodistribution in ICR mouse blood at 5 to 10 uCi, iv after 1 hr; type: ADME, organism-based; settings: in vivo; method in brief: as §1
Zone of skin [21] = experiment: Biodistribution in ICR mouse skin at 5 to 10 uCi, iv after 1 hr; type: ADME, organism-based; settings: in vivo; method in brief: as §1
Heart [22] = experiment: Biodistribution in ICR mouse heart at 5 to 10 uCi, iv after 2 hrs; type: ADME, organism-based; settings: in vivo; method in brief: as §1
Brain [23] = experiment: Biodistribution in ICR mouse brain at 5 to 10 uCi, iv after 1 hr; type: ADME, organism-based; settings: in vivo; method in brief: as §1
Brain [24] = experiment: Biodistribution in ICR mouse brain at 5 to 10 uCi, iv after 2 hrs; type: ADME, organism-based; settings: in vivo; method in brief: as §1
Liver [25] = experiment: Biodistribution in ICR mouse liver at 5 to 10 uCi, iv after 2 hrs; type: ADME, organism-based; settings: in vivo; method in brief: as §1
Thyroid gland [26] = experiment: Biodistribution in ICR mouse thyroid at 5 to 10 uCi, iv after 2 mins; type: ADME, organism-based; settings: in vivo; method in brief: as §1
Muscle tissue [27] = experiment: Biodistribution in ICR mouse muscle at 5 to 10 uCi, iv after 2 hrs; type: ADME, organism-based; settings: in vivo; method in brief: as §1
Liver [28] = experiment: Biodistribution in ICR mouse liver at 5 to 10 uCi, iv after 2 mins; type: ADME, organism-based; settings: in vivo; method in brief: as §1
Thyroid gland [29] = experiment: Biodistribution in ICR mouse thyroid at 5 to 10 uCi, iv after 2 hrs; type: ADME, organism-based; settings: in vivo; method in brief: as §1
Kidney [30] = experiment: Biodistribution in ICR mouse kidney at 5 to 10 uCi, iv after 30 mins; type: ADME, organism-based; settings: in vivo, 0.5 h; method in brief: as §1
Heart [31] = experiment: Biodistribution in ICR mouse heart at 5 to 10 uCi, iv after 1 hr; type: ADME, organism-based; settings: in vivo; method in brief: as §1
Heart [32] = experiment: Biodistribution in ICR mouse heart at 5 to 10 uCi, iv after 30 mins; type: ADME, organism-based; settings: in vivo, 0.5 h; method in brief: as §1
[33] = Partition coefficient, log P of the compound; type: physicochemical; settings: octanol/water
Method in brief: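 [125I] or [18F] tracer mixed with 3 g each of 1-octanol and 0.1 M phosphate buffer pH 7.4. Vortexed 3 min at room temperature, then centrifuged 5 min. Two 0.5 g samples from each layer counted; PC is the ratio of cpm/g in octanol to cpm/g in buffer. The octanol layer was repartitioned until values were consistent.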

Muscle tissue [34] = experiment: Biodistribution in ICR mouse muscle at 5 to 10 uCi, iv after 30 mins; type: ADME, organism-based; settings: in vivo, 0.5 h; method in brief: as §1
Blood [35] = experiment: Biodistribution in ICR mouse blood at 5 to 10 uCi, iv after 2 mins; type: ADME, organism-based; settings: in vivo; method in brief: as §1
Lung [36] = experiment: Biodistribution in ICR mouse lung at 5 to 10 uCi, iv after 30 mins; type: ADME, organism-based; settings: in vivo, 0.5 h; method in brief: as §1
Lung [37] = experiment: Biodistribution in ICR mouse lung at 5 to 10 uCi, iv after 2 mins; type: ADME, organism-based; settings: in vivo; method in brief: as §1
Spleen [38] = experiment: Biodistribution in ICR mouse spleen at 5 to 10 uCi, iv after 1 hr; type: ADME, organism-based; settings: in vivo; method in brief: as §1
Muscle tissue [39] = experiment: Biodistribution in ICR mouse muscle at 5 to 10 uCi, iv after 1 hr; type: ADME, organism-based; settings: in vivo; method in brief: as §1
Liver [40] = experiment: Biodistribution in ICR mouse liver at 5 to 10 uCi, iv after 1 hr; type: ADME, organism-based; settings: in vivo; method in brief: as §1
Thyroid gland [41] = experiment: Biodistribution in ICR mouse thyroid at 5 to 10 uCi, iv after 1 hr; type: ADME, organism-based; settings: in vivo; method in brief: as §1
Kidney [42] = experiment: Biodistribution in ICR mouse kidney at 5 to 10 uCi, iv after 2 hrs; type: ADME, organism-based; settings: in vivo; method in brief: as §1

CNc1ccc(-c2cn(-c3ccc(I)cc3)nn2)cc1
Ki [1]: 4 nM

CN(C)c1ccc(-c2cn(-c3ccc(I)cc3)nn2)cc1
Ki [1]: 8 nM

CN(C)c1ccc(-c2cn(-c3ccc(OCCF)cc3)nn2)cc1
Ki [1]: 5 nM

CN(C)c1ccc(-c2cn(-c3ccc(OCCCO)cc3)nn2)cc1
Ki [1]: 75 nM

CNc1ccc(-c2cn(-c3ccc([125I])cc3)nn2)cc1
Drug uptake (Spleen [2]): 1.8 % ID/g
Drug uptake (Brain [3]): 1.66 % ID/g
Drug uptake (Spleen [4]): 4.9 % ID/g
Drug uptake (Zone of skin [5]): 1.6 % ID/g
Drug uptake (Liver [6]): 11.1 % ID/g
Drug uptake (Kidney [7]): 3.71 % ID/g
Drug uptake (Muscle tissue [8]): 0.83 % ID/g
Drug uptake (Blood [9]): 3.04 % ID/g
Drug uptake (Zone of skin [10]): 2.34 % ID/g
Drug uptake (Lung [11]): 2.83 % ID/g
Drug uptake (Blood [12]): 2.06 % ID/g
Drug uptake (Thyroid gland [13]): 11.5 % ID/g
Drug uptake (Zone of skin [14]): 1.05 % ID/g
Drug uptake (Brain [15]): 9.4 % ID/g
Drug uptake (Kidney [16]): 13.4 % ID/g
Drug uptake (Lung [17]): 2.82 % ID/g
Drug uptake (Heart [18]): 7.45 % ID/g
Drug uptake (Spleen [19]): 1.16 % ID/g
Drug uptake (Blood [20]): 2.04 % ID/g
Drug uptake (Zone of skin [21]): 1.81 % ID/g
Drug uptake (Heart [22]): 0.89 % ID/g
Drug uptake (Brain [23]): 0.7 % ID/g
Drug uptake (Brain [24]): 0.43 % ID/g
Drug uptake (Liver [25]): 6 % ID/g
Drug uptake (Thyroid gland [26]): 4.38 % ID/g
Drug uptake (Muscle tissue [27]): 0.47 % ID/g
Drug uptake (Liver [28]): 20.7 % ID/g
Drug uptake (Thyroid gland [29]): 62.1 % ID/g
Drug uptake (Kidney [30]): 6.43 % ID/g
Drug uptake (Heart [31]): 1.1 % ID/g
Drug uptake (Heart [32]): 1.79 % ID/g
logP [33]: 3
Drug uptake (Muscle tissue [34]): 1.07 % ID/g
Drug uptake (Blood [35]): 4.45 % ID/g
Drug uptake (Lung [36]): 4.86 % ID/g
Drug uptake (Lung [37]): 16 % ID/g
Drug uptake (Spleen [38]): 1.24 % ID/g
Drug uptake (Muscle tissue [39]): 0.56 % ID/g
Drug uptake (Liver [40]): 6.46 % ID/g
Drug uptake (Thyroid gland [41]): 54.2 % ID/g
Drug uptake (Kidney [42]): 2.91 % ID/g

CN(C)c1ccc(-c2cn(-c3ccc(OCCCF)cc3)nn2)cc1
Ki [1]: 6.2 nM
